The values below come from ChEMBL document CHEMBL4431376, “CZ415, a Highly Selective mTOR Inhibitor Showing in Vivo Efficacy in a Collagen Induced Arthritis Model” (ACS Med Chem Lett, 2016).

In brackets after ≈: the same amount, converted by molar mass.

One series concerns the target T1, Cytochrome P450 1A (Homo sapiens, UniProt P04798+P05177).
T1 sequence (P04798 whole entry): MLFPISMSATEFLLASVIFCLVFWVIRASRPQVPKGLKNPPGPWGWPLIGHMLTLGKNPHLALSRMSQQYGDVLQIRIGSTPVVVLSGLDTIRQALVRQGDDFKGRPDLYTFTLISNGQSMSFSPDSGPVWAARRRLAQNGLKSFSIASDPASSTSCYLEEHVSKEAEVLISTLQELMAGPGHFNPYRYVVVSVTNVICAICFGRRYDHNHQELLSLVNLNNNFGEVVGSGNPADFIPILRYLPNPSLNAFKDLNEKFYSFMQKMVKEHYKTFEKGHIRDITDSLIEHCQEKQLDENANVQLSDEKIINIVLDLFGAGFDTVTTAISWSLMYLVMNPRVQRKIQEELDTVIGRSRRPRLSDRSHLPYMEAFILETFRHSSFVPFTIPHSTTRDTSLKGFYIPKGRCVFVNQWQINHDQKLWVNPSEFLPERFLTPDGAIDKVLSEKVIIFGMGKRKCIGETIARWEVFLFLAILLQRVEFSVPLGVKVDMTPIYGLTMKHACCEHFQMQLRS
T1 sequence (P05177 whole entry): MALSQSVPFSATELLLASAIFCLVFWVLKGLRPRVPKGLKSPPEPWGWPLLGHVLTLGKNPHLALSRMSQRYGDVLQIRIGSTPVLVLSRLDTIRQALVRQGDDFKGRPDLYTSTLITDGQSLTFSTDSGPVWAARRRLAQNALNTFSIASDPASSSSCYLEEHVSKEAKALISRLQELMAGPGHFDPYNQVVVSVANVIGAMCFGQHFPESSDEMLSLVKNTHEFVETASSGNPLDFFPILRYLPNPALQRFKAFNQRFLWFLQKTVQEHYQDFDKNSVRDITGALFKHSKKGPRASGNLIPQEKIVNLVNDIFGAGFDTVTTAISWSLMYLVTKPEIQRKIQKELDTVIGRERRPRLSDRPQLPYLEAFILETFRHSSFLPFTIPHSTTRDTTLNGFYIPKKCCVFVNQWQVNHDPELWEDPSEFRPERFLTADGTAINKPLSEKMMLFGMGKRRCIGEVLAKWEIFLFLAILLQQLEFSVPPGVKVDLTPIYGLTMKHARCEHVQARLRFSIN
Kind of series: Inhibition of CYP1A in human liver microsomes.

For another series, the target named is T2, Cytochrome P450 2C8 (Homo sapiens, UniProt P10632).
T2 sequence (P10632 whole entry): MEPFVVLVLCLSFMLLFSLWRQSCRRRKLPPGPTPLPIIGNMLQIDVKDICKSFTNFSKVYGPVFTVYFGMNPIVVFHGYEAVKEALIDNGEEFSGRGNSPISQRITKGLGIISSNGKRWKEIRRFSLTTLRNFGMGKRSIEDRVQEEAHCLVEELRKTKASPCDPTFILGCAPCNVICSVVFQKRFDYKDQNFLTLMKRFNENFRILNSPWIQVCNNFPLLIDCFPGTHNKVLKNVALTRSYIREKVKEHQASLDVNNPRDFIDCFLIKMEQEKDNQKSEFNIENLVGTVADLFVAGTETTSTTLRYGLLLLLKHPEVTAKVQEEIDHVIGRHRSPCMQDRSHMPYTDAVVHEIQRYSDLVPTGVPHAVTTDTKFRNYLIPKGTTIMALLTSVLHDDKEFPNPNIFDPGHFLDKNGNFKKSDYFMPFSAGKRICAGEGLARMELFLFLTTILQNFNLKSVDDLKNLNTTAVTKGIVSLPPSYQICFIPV
Kind of series: Inhibition of CYP2C8 in human liver microsomes. It counts as ADME.

The target of another series is Cytochrome P450 2C9 (Homo sapiens, UniProt P11712). Kind of series: Inhibition of CYP2C9 in human liver microsomes. It counts as ADME. A general note: Microsomes from liver hold many membrane-bound enzymes, among them those of drug oxidation.
Chain of Cytochrome P450 2C9 (P11712 whole entry): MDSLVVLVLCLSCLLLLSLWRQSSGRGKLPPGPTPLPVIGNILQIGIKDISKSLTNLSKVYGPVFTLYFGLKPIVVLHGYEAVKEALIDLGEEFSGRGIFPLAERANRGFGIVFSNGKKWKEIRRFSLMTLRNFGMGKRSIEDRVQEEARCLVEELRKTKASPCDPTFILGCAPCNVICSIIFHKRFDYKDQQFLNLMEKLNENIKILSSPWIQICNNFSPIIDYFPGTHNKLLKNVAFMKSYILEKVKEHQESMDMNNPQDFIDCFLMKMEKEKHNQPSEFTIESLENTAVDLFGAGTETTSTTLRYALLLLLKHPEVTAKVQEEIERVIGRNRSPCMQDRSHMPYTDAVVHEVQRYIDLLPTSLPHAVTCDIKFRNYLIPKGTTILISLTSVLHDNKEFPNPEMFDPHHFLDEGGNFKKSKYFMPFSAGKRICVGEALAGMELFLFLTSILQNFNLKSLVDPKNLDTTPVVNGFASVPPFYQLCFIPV
The next series has as its target Cytochrome P450 2C19 (Homo sapiens, UniProt P33261). Kind of series: Inhibition of CYP2C19 in human liver microsomes. The format is ADME.
The next series has as its target Cytochrome P450 2D6 (Homo sapiens, UniProt P10635). Kind of series: Inhibition of CYP2D6 in human liver microsomes. It counts as ADME.
Series [1] has as its target T3, Cytochrome P450 3A4 (Homo sapiens, UniProt P08684). Kind of series: Inhibition of CYP3A4 in human liver microsomes. The format is ADME.
Series [2] deals with T3, Cytochrome P450 3A4. In words: Induction of CYP3A4 in […] at 10 uM. The format is ADME. The procedure, abridged:
(§1)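 CYP3A4 induction tested at 10 μM. Time-dependent inhibition of CYP3A4 tested at up to 50 μM.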

Series [3] deals with T3, Cytochrome P450 3A4. Kind of series: Time-dependent inhibition of CYP3A4 in human liver microsomes at 50 uM. The format is ADME. The procedure, abridged:
as §1

In series [4] the target is Voltage-gated inwardly rectifying potassium channel KCNH2 (Homo sapiens, UniProt Q12809). In words: Inhibition of human ERG expressed in HEK293 cells by whole cell patch clamp assay. The format is cell-based. The procedure, abridged:
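hERG measured by whole-cell patch clamp in HEK293 cells, reported as IC50.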
For orientation: Patch clamp records ionic current or voltage across a cell membrane.

The nature of series [5]: Mutagenicity in Salmonella typhimurium by Ames test. It counts as toxicity. Particulars: salmonella enterica subsp. enterica serovar typhimurium.
In series [6] the test system is Lymphoma cell line. In words: Genotoxicity in mouse lymphoma cells in presence of rat liver S9 fraction. The format is toxicity, cell-based.
The test system of series [7] is Lymphoma cell line. In words: Genotoxicity in mouse lymphoma cells in absence of rat liver S9 fraction. It counts as toxicity, cell-based.
A short description of series [8]: Distribution coefficient, logD of compound at pH 7.4. As to conditions: octanol/water; call rule not given here. It counts as physicochemical. Summed up: (§2)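 logD measured at pH 7.4. Kinetic solubility measured by CLND. Solubility also measured in FaSSIF and FeSSIF biorelevant media.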
A short description of series [9]: Kinetic solubility of compound by chemiluminescent nitrogen detection method. As to conditions: read-out: Kinetic_solubility. It counts as physicochemical. Summed up:
as §2

Series [10] in a line: Solubility of compound in fasted state simulated intestinal fluid. It counts as physicochemical. Summed up: as §2
A short description of series [11]: Solubility of compound in fed state simulated intestinal fluid. The format is physicochemical. Summed up: as §2
The nature of series [12]: Apparent permeability from apical to basolateral side in human CaCo2 cells. As to conditions: Caco-2. It counts as ADME, cell-based. Summed up:
(§3)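 Caco-2 monolayer permeability, measured as Papp in the apical-to-basolateral and basolateral-to-apical directions.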

Series [13] is described as follows: Apparent permeability from basolateral to apical side in human CaCo2 cells. The format is ADME, cell-based. Particulars: Caco-2. The procedure, abridged: as §3
(In general: Passage across Caco-2 layers is used to estimate intestinal permeability.)

Series [14] is described as follows: Intrinsic clearance in pooled rat liver microsomes at 1 uM incubated up to 40 mins in presence of NADPH by LC-MS/MS analysis. The format is ADME, Microsome. The procedure, abridged: (§4)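 Metabolic stability was assessed in liver microsomes (rat, dog, human) and hepatocytes (dog, human). Intrinsic clearance was calculated as μL/min/g liver.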
The nature of series [15]: Intrinsic clearance in pooled dog liver microsomes at 1 uM incubated up to 40 mins in presence of NADPH by LC-MS/MS analysis. It counts as ADME, Canis lupus familiaris, Microsome. Summed up: as §4
Series [16] can be described thus: Intrinsic clearance in pooled human liver microsomes at 1 uM incubated up to 40 mins in presence of NADPH by LC-MS/MS analysis. It counts as ADME, Microsome. Summed up:
as §4

Series [17] in a line: Intrinsic clearance in pooled cryopreserved dog hepatocytes at 1 uM incubated up to 90 mins by LC-MS/MS analysis. The format is ADME, cell-based, Canis lupus familiaris, Hepatocyte. Particulars: 1.5 h. The procedure, abridged:
as §4

As a reminder, the IC50 is the concentration needed to halve the response being measured. Read a high IC50 as weaker potency in that assay. Broadly, the logD is the decadic logarithm of the distribution of all forms, ionised or not, between an organic phase and buffer at a given pH. Low readings indicate lower lipophilicity, high ones higher lipophilicity. Broadly, the solubility is how much of the substance goes into solution per volume. A low value points to a poorly soluble substance. As a reminder, the Papp A→B is how fast a substance crosses the layer from the apical side. One may read the Papp B→A as the apparent permeability from the basolateral to the apical side of a cell layer.

T3 sequence (P08684 whole entry): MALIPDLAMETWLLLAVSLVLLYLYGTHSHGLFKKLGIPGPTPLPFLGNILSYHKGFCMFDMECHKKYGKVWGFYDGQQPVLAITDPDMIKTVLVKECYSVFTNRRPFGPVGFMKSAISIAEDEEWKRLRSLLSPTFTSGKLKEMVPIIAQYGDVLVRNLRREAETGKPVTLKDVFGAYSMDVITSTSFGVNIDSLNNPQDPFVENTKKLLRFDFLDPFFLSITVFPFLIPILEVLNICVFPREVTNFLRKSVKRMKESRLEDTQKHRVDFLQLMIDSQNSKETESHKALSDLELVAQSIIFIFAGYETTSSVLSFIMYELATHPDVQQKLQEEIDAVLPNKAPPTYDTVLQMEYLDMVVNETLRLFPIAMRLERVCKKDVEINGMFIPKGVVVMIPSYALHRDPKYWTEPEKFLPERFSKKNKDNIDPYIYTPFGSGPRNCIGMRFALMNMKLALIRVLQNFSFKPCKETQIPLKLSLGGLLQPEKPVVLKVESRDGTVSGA
Chain of Voltage-gated inwardly rectifying potassium channel KCNH2 (Q12809 whole entry): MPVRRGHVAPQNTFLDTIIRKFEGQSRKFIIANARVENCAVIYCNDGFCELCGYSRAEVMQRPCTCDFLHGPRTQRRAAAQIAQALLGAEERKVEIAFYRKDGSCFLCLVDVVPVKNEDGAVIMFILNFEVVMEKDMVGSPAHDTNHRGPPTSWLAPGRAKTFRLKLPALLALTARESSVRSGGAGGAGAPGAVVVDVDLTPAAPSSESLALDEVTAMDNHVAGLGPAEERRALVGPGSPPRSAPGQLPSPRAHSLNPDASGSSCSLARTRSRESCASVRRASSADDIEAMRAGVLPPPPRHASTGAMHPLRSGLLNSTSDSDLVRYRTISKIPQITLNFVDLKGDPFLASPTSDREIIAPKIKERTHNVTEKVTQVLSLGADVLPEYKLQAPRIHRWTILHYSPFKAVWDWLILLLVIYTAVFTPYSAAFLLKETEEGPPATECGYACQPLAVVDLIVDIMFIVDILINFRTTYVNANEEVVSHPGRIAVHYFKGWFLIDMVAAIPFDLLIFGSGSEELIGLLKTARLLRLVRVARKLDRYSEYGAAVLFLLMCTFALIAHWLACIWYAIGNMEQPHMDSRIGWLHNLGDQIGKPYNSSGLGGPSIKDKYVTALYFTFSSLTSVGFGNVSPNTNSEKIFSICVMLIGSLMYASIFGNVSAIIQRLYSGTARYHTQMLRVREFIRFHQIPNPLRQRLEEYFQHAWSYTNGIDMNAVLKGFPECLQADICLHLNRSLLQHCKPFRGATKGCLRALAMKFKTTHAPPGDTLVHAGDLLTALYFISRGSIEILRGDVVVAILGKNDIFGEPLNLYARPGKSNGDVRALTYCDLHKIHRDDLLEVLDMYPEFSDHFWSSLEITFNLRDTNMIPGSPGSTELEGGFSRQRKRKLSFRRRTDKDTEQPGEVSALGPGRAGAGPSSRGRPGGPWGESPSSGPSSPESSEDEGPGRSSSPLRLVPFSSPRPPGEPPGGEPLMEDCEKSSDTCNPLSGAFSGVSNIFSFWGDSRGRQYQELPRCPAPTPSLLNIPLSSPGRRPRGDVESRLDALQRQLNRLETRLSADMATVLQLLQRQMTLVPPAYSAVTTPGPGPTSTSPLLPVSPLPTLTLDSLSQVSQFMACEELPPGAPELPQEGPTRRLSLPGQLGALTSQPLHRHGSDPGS
Chain of Cytochrome P450 2D6 (P10635 whole entry): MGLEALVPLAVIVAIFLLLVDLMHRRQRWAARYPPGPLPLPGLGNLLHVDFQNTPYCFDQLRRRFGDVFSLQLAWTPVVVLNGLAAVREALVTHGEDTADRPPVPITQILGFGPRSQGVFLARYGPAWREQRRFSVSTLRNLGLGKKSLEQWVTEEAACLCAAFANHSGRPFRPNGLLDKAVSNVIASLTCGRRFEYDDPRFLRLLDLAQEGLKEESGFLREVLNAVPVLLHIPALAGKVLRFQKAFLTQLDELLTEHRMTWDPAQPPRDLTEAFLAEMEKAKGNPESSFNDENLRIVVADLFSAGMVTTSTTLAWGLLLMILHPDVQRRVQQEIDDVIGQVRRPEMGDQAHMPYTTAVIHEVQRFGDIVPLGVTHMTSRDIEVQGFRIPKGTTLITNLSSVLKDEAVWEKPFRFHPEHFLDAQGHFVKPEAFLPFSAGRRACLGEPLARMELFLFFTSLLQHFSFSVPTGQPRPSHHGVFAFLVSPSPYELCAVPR
Chain of Cytochrome P450 2C19 (P33261 whole entry): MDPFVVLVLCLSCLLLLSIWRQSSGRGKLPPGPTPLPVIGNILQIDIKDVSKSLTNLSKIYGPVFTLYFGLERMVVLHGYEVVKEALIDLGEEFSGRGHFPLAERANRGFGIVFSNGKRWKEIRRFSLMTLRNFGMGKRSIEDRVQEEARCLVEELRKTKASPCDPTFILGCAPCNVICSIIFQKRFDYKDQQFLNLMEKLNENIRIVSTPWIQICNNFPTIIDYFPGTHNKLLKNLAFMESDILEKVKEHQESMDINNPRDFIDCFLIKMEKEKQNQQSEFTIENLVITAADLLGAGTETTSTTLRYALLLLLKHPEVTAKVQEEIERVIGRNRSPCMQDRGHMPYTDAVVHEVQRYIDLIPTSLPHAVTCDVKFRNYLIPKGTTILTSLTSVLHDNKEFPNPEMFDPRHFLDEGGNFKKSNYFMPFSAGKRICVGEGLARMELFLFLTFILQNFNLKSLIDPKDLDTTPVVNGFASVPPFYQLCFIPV

For `CCNC(=O)Nc1ccc(-c2nc(N3CCOC[C@@H]3C)c3c(n2)C(C)(C)S(=O)(=O)C3)cc1`, the “inhibition (INH)” value on Cytochrome P450 1A, against Cytochrome P450 2C8, against Cytochrome P450 2C9, against Cytochrome P450 2C19, at Cytochrome P450 2D6 and against Cytochrome P450 3A4 [1] was “Not Active” each time. The Activity entry at Cytochrome P450 3A4 [2] is given as “Not Active”; in series [5] it was “Non-Toxic”; in the series on Lymphoma cell line [6], “Non-Toxic”; in the series with Lymphoma cell line [7] it was “Non-Toxic”. Also, the TDI entry on Cytochrome P450 3A4 [3] is given as “Not Active”. The compound further gave an IC50 in [4] of 48 µM. This compound also returned a logD in series [8] of 4.31. Also, the solubility kinetic in series [9] was 150 µM (≈ 68.7 µg/mL). For the same compound, the solubility in series [10] is 11.1 µg/mL (≈ 24.2 µM); in [11], 60.1 µg/mL (≈ 131 µM). The Papp A→B in series [12] came to 0.047 ×10⁻⁶ cm/s. For the same compound, the Papp B→A in series [13] was determined as 0.102 ×10⁻⁶ cm/s. Besides, the CLH in [14] was < 0.6 µL/min/g; in series [15] it was < 1.1 µL/min/g; in [16], 1.5 µL/min/g; in series [17], < 0.8 µL/min/g.
